What was measured:
L1210 = assay: Evaluated for cytotoxicity against L1210 mouse leukemia cells; format: functional; conditions: read-out: ID50 (the source's name)
Summary of the method: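 L1210 murine leukemia cells in Eagle's minimal essential medium with 15% fetal calf serum, streptomycin (100 μg/mL), penicillin (100 units/mL) and 0.05 mM 2-mercaptoethanol. Cells counted by Coulter counter after 48 h exposure. ID50 is the 50% growth-inhibitory dose. Triplicate assays, standard deviation ±10%.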

Mus musculus [1] = assay: Antitumor activity was determined for average weight on day 1 against P-388 leukemia in mice at a dose of 300 mg/kg; format: functional
Summary of the method: (§1)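 Male B6D2F1J mice, groups of 5, inoculated ip with 10⁶ P-388 cells on day 0. Drug given ip on days 1-4 (qd × 4) in sterile saline, or in 10% Tween 80 for the poorly water-soluble thioether. Average weight per mouse recorded on day 1, with reweighing on day 7 for percent weight change. Untreated control groups had 10-17 animals per experiment.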

Mus musculus [2] = assay: Antitumor activity was determined for 7-day average percent weight change against P-388 leukemia in mice at a dose of 150 mg/kg; format: functional
Summary of the method: (§2)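 Male B6D2F1J mice given 10⁶ P-388 cells ip on day 0, then treated ip once daily on days 1-4 (qd × 4), 5 mice per dose group. Compounds dosed in sterile saline, except one lipophilic thioether given in 10% Tween 80. Mice weighed on days 1 and 7; mean weight per mouse on day 1 and 7-day weight change reported in g and as percent.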

Mus musculus [3] = assay: Antitumor activity was determined for survival range of mice against P-388 leukemia in mice at a dose of 600 mg/kg; format: functional
Summary of the method: (§3)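 Male B6D2F1J mice implanted ip with 10⁶ P-388 cells on day 0; test agents given ip on days 1–4 (qd × 4) in sterile saline, or in 10% Tween 80 for the lipophilic thioether. Groups of 5 treated mice, with 10–17 untreated controls per experiment. Mice weighed on days 1 and 7 to give the 7-day weight change in g and %. Survival recorded in days as median and range.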

Mus musculus [4] = assay: Antitumor activity was determined for survival range of mice against P-388 leukemia in mice at a dose of 300 mg/kg; format: functional; summary of the method: as §3
Mus musculus [5] = assay: Antitumor activity was determined for average 7-day weight change against P-388 leukemia in mice at a dose of 300 mg/kg; format: functional; summary of the method: as §2
Mus musculus [6] = assay: Antitumor activity was determined for survival range of mice against P-388 leukemia in mice at a dose of 150 mg/kg; format: functional; summary of the method: as §3
Mus musculus [7] = assay: Antitumor activity was determined for median survival of mice against P-388 leukemia in mice at a dose of 150 mg/kg; format: functional; summary of the method: as §3
Mus musculus [8] = assay: Percent increase in life span against P-388 leukemia in mice was determined at a dose of 150 mg/kg; format: functional; conditions: P388
Summary of the method: (§4)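 Male B6D2F1J mice, 5 per dose group, received 10⁶ P-388 cells ip on day 0. Dosing was ip qd × 4 on days 1-4 in sterile saline, or 10% Tween 80 for the butyl thioether. Median survival times of treated (T) and untreated control (C, 10-17 mice) groups were compared: %ILS = [(T/C) − 1]100. Weights taken on days 1 and 7.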

Mus musculus [9] = assay: Antitumor activity was determined for median survival of mice against P-388 leukemia in mice at a dose of 75 mg/kg; format: functional; summary of the method: as §3
Mus musculus [10] = assay: Antitumor activity was determined for 7-day average percent weight change against P-388 leukemia in mice at a dose of 300 mg/kg; format: functional; summary of the method: as §2
Mus musculus [11] = assay: Antitumor activity was determined for median survival of mice against P-388 leukemia in mice at a dose of 600 mg/kg; format: functional; summary of the method: as §3
Mus musculus [12] = assay: Antitumor activity was determined for average weight on day 1 against P-388 leukemia in mice at a dose of 600 mg/kg; format: functional; summary of the method: as §1
Mus musculus [13] = assay: Antitumor activity was determined for median survival of mice against P-388 leukemia in mice at a dose of 300 mg/kg; format: functional; summary of the method: as §3
Mus musculus [14] = assay: Antitumor activity was determined for average weight on day 1 against P-388 leukemia in mice at a dose of 150 mg/kg; format: functional; summary of the method: as §2
Mus musculus [15] = assay: Antitumor activity was determined for average 7-day weight change against P-388 leukemia in mice at a dose of 75 mg/kg; format: functional; summary of the method: as §2
Mus musculus [16] = assay: Antitumor activity was determined for survival range of mice against P-388 leukemia in mice at a dose of 75 mg/kg; format: functional
Summary of the method: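 Male B6D2F1J mice, 5 per dose group, implanted ip with 10⁶ P-388 leukemia cells on day 0. Drug given ip daily on days 1-4 (qd × 4) in sterile saline, or in 10% Tween 80 for the butyl thioether. Survival range recorded in days. Untreated control groups had 10-17 animals per experiment. Mice weighed on days 1 and 7.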

Mus musculus [17] = assay: Percent increase in life span against P-388 leukemia in mice was determined at a dose of 300 mg/kg; format: functional; conditions: P388; summary of the method: as §4
Mus musculus [18] = assay: Percent increase in life span against P-388 leukemia in mice was determined at a dose of 75 mg/kg; format: functional; conditions: P388; summary of the method: as §4
Mus musculus [19] = assay: Antitumor activity was determined for 7-day average percent weight change against P-388 leukemia in mice at a dose of 75 mg/kg; format: functional; summary of the method: as §2
Mus musculus [20] = assay: Antitumor activity was determined for average weight on day 1 against P-388 leukemia in mice at a dose of 75 mg/kg; format: functional; summary of the method: as §1
Mus musculus [21] = assay: Percent increase in life span against P-388 leukemia in mice was determined at a dose of 600 mg/kg; format: functional; conditions: P388; summary of the method: as §4
Mus musculus [22] = assay: Antitumor activity was determined for average 7-day weight change against P-388 leukemia in mice at a dose of 150 mg/kg; format: functional; summary of the method: as §2
P388 [23] = assay: Antitumor activity was determined for 7-day average percent weight change against P-388 leukemia in mice at a dose of 15 mg/kg; format: functional, Mus musculus; summary of the method: as §3
P388 [24] = assay: Antitumor activity was determined for average weight on day 1 against P-388 leukemia in mice at a dose of 30 mg/kg; format: functional, Mus musculus; summary of the method: as §3
P388 [25] = assay: Percent increase in life span against P-388 leukemia in mice was determined at a dose of 15 mg/kg; format: functional; conditions: Mus musculus; summary of the method: as §4
P388 [26] = assay: Antitumor activity was determined for average weight on day 1 against P-388 leukemia in mice at a dose of 15 mg/kg; format: functional, Mus musculus; summary of the method: as §3
P388 [27] = assay: Antitumor activity was determined for survival range of mice against P-388 leukemia in mice at a dose of 30 mg/kg; format: functional, Mus musculus; summary of the method: as §3
P388 [28] = assay: Antitumor activity was determined for average 7-day weight change against P-388 leukemia in mice at a dose of 15 mg/kg; format: functional, Mus musculus; summary of the method: as §3
P388 [29] = assay: Antitumor activity was determined for survival range of mice against P-388 leukemia in mice at a dose of 15 mg/kg; format: functional, Mus musculus; summary of the method: as §3
P388 [30] = assay: Percent increase in life span against P-388 leukemia in mice was determined at a dose of 30 mg/kg; format: functional; conditions: Mus musculus; summary of the method: as §4
P388 [31] = assay: Antitumor activity was determined for average 7-day weight change against P-388 leukemia in mice at a dose of 30 mg/kg; format: functional, Mus musculus; summary of the method: as §3
P388 [32] = assay: Antitumor activity was determined for 7-day average percent weight change against P-388 leukemia in mice at a dose of 30 mg/kg; format: functional, Mus musculus; summary of the method: as §3
P388 [33] = assay: Antitumor activity was determined for median survival of mice against P-388 leukemia in mice at a dose of 30 mg/kg; format: functional, Mus musculus; summary of the method: as §3
P388 [34] = assay: Antitumor activity was determined for median survival of mice against P-388 leukemia in mice at a dose of 15 mg/kg; format: functional, Mus musculus; summary of the method: as §3

## CCOC(=O)[C@H]1OC(n2cc(F)c(=O)[nH]c2=O)[C@H](O)[C@@H]1O (some centres not stated)
L1210
  IC50: > 1000 µM

## CCCCSC[C@H]1OC(n2cc(F)c(=O)[nH]c2=O)[C@H](O)[C@@H]1O (some centres not stated)
Mus musculus [1]
  Average weight: 28 g mouse-1
Mus musculus [2]
  Weight change: 5%
Mus musculus [3]
  Survival range: 3
Mus musculus [4]
  Survival range: 11
Mus musculus [5]
  Average weight: -0.4 g mouse-1
Mus musculus [6]
  Survival range: 10
Mus musculus [7]
  Survival median: 11
Mus musculus [8]
  ILS at 150 mg/kg: -9%
Mus musculus [9]
  Survival median: 11
Mus musculus [10]
  Weight change: -1%
Mus musculus [11]
  Survival median: 4
Mus musculus [12]
  Average weight: 26.4 g mouse-1
Mus musculus [13]
  Survival median: 11
Mus musculus [14]
  Average weight: 27.8 g mouse-1
Mus musculus [15]
  Average weight: 2 g mouse-1
Mus musculus [16]
  Survival range: 11
Mus musculus [17]
  ILS at 300 mg/kg: -9%
Mus musculus [18]
  ILS at 75 mg/kg: -9%
Mus musculus [19]
  Weight change: 8%
Mus musculus [20]
  Average weight: 26.6 g mouse-1
L1210
  IC50: 270 µM
Mus musculus [21]
  ILS at 600 mg/kg: -67%
Mus musculus [22]
  Average weight: 1.4 g mouse-1

## O=c1[nH]cc(F)c(=O)[nH]1 [FLUOROURACIL]
P388 [23]
  Weight change: 2%
P388 [24]
  Average weight: 24.2 g mouse-1
P388 [25]
  ILS at 15 mg/kg: 73%
P388 [26]
  Average weight: 24.4 g mouse-1
P388 [27]
  Survival range: 11
P388 [28]
  Average weight: 0.4 g mouse-1
P388 [29]
  Survival range: 15
P388 [30]
  ILS at 30 mg/kg: 91%
P388 [31]
  Average weight: -3.2 g mouse-1
P388 [32]
  Weight change: -13%
P388 [33]
  Survival median: 21
L1210
  IC50: 1 µM
P388 [34]
  Survival median: 19

Reference: ChEMBL document CHEMBL1122125, “Synthesis and in vivo antitumor activity of potential 5-fluorouracil prodrugs” (1982)
